Compounds with a hit are over-represented: about 1.5% of the library has one in this group of screens.
CXCR6 block: blocks human CXCR6 beta-arrestin recruitment. inhibition, % at 20 µM. AID 602244. hit rate 0.36% among 360,000. CHO-K1 PathHunter CXCR6 beta-arrestin, luminescence; in the data active = inhibition above about 34%, passing the limit was not always enough;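 note: antagonist mode with CXCL16 agonist at 10 nM final; 0% = 10 nM CXCL16 with DMSO and 100% = unstimulated wells without agonist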
APJ antag: APJ receptor antagonism. hit rate 0.32% among 330,000. inhibition, % at 20 µM. P35414. CHO-K1 APJ beta-arrestin complementation, luminescence;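 active = inhibition above about 40% at 20 µM, limit read from the data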;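 note: cells challenged with 10 nM apelin-13 agonist together with compound; plate controls were apelin-13 plus DMSO wells for no effect and DMSO wells lacking apelin-13 for full effect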
CCR6 antag: blocks CCL20-driven beta-arrestin recruitment at human CCR6; inhibition, % at 20 µM; hit rate 0.49% among 340,000; P51684; CHO-K1 CCR6 PathHunter beta-arrestin, luminescence, CCL20-stimulated;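 active = compounds whose inhibition of the agonist-driven luminescence signal at 20 µM reaches about 50%, limit read from the data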;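 note: cells stimulated with CCL20 at 14 nM final; plate controls were DMSO with CCL20 for no effect and DMSO without agonist for full effect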
APJ agonist: agonists of human APJ apelin receptor; hit rate 0.11% among 330,000; AID 2520; activation, % at 20 µM; CHO-K1 APJ PathHunter beta-arrestin, luminescence; 0% DMSO wells, 100% apelin; P35414;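 active = activation more than six SD over the plate average, tested at 20 µM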;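 note: 0% = DMSO alone and 100% = apelin-13 at 10 nM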
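Assay system – PathHunter CHO-K1 APJ (AGTRL-1) beta-arrestin reporter cells · Compound – one dose, 20 µM compound, 1% DMSO · Timing – compound 90 min 25 °C, reagent 1 h · Measured by – luminescence from split beta-galactosidase complementation, Galacton Star/Emerald II substrate · Measure – beta-arrestin recruitment to APJ as agonist activity, luminescent signal · Benchmarks – DMSO vs Apelin-13 10 nM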
EBI2 antag: blocks human EBI2 receptor beta-arrestin signaling; EBI2 beta-arrestin recruitment, luminescence, 7a,25-OHC stimulated; inhibition, % at 5 µM; hit rate 0.81% among 360,000; AID 651636; in the data active = inhibition above about 38%;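 note: enzyme fragment complementation signal reports receptor beta-arrestin coupling in cells; 0% = agonist plus DMSO wells and 100% = wells without agonist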
Target sequence (P32249 whole entry, looked up, the tested form may be a part): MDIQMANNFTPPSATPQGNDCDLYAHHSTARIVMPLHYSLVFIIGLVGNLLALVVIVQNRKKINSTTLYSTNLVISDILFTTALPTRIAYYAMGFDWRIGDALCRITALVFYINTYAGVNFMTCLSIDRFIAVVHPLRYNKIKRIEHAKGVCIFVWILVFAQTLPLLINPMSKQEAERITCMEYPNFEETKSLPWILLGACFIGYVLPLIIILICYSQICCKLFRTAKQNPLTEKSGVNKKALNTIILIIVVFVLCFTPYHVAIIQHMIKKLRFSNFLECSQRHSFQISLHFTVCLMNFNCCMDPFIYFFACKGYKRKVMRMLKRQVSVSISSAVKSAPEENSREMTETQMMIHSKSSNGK
APJ antag confirm: APJ receptor antagonism confirmation | shares compounds with APJ antag | APJ beta-arrestin recruitment, luminescence, antagonist mode | inhibition, % at 20 µM | hit rate 66% among 950 | AID 2766; in the data active = inhibition above about 50%
CXCR6 antag conf: confirmation of human CXCR6 receptor antagonists | shares compounds with CXCR6 block | CHO-K1 CXCR6 PathHunter beta-arrestin, luminescence | inhibition, % at 20 µM | hit rate 65% among 700;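 active = mean inhibition over four retests above 40%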;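 note: receptor stimulated with 10 nM CXCL16 agonist; beta-galactosidase fragment complementation upon beta-arrestin recruitment to receptor; plate controls were CXCL16 plus DMSO for no effect and DMSO without CXCL16 for full effect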
Active calls of the source: *; x = not tested or not shown.

SMILES | CXCR6 block | APJ antag | CCR6 antag | APJ agonist | EBI2 antag | APJ antag confirm | CXCR6 antag conf
COc1cccc(NC(=S)N/N=C2\CC3CCC2(C)C3(C)C)c1 (stereo not drawn) | 40 | 41* | 55* | -7 | 22 | 79* | x
Cc1ccc2c(c1Br)/C(=N/N1C(=O)c3ccccc3C1=O)C(=O)N2 | 9 | 38 | 21 | -10 | 5 | x | x
O=C(Nc1nnc(SCc2ccc(F)cc2)s1)c1ccccn1 | 44* | 78* | 70* | -12 | 67* | 46 | 50*
CCOC(=O)C1=CCN(S(=O)(=O)c2ccccc2C)C1c1ccc(Cl)cc1 (stereo not drawn) | 10 | x | x | x | 16 | x | x
C=CCn1c(=O)c2c(nc3n2CC(C)CN3c2cccc(OC)c2)n(C)c1=O (stereo not drawn) | 49* | 48* | 59* | -8 | 22 | 77* | 51*
Cc1ccc(/C=N/NC(=S)N2CCOCC2)cc1 | 50* | 51* | 76* | -6 | -4 | 65* | 74*
Cc1ccc(C)c(S(=O)(=O)N2CCN(CC(=O)Nc3ccc4c(c3)OCCO4)CC2)c1 | -6 | -7 | 15 | -1 | 3 | x | x
COc1ccccc1-c1cc2nc(C)c(CCC(=O)NC(C)CCc3ccco3)c(C)n2n1 (stereo not drawn) | -6 | -31 | 14 | -2 | 7 | x | x
N=C1SCC(=O)N1c1ncc(Cc2ccccc2Cl)s1 | 51* | x | x | x | -8 | x | 58*
COc1cc(/C=C2\C(=O)ON=C2c2ccccc2)cc(Cl)c1O | 17 | 46* | 50 | -5 | -9 | 66* | x
Oc1ccc(N=Nc2c(O)ccc3ccccc23)cc1 | 39 | 50* | 54* | -11 | 23 | 71* | x
CCCC(=O)OCCNc1cc(SCc2ccco2)c2nonc2c1[N+](=O)[O-] | 38* | -23 | 67* | 5 | -26 | x | 53*
COc1ccccc1C(=O)O/N=C(\N)c1ccccc1Cl | -6 | -38 | -9 | 3 | -14 | x | x
CC(C)CNC(=O)C1(C)CCCCCN1Cc1ccccc1-c1ccccc1 (stereo not drawn) | 37* | x | x | x | 10 | x | 8
O=C(CNCc1ccccc1)NCCCN1CCCC1=O | -7 | 18 | -1 | -1 | -3 | x | x
Cc1cccc(-c2cc3c(nn2)-c2ccccc2C3=O)c1 | 26 | 17 | 42 | -11 | 31 | x | x
Cc1cccc(N(CC(=O)NC2CCCCC2)C(=O)c2c(C)noc2C)c1 | 2 | 10 | 6 | 0 | -4 | x | x
CCOc1ccccc1N1CCN(C(=O)c2cc(C)oc2C)CC1 | 1 | 9 | 4 | -4 | 7 | x | x
NC(=O)c1ccccc1NCC(=O)c1ccc(Cl)cc1 | 80* | 101* | 105* | -16 | 16 | 136* | 46*
COc1ccc(C(=O)NN/C(C)=C/C(=O)c2ccccc2)cc1 | 7 | 19 | 23 | -3 | -5 | x | x
COc1ccc2nc(NC(=O)CSC3=NCCS3)sc2c1 | 0 | 41* | 16 | -3 | 2 | -13 | x
CC(=O)c1cccc(NC(=O)Cn2cnc(S(=O)(=O)N3CCC(C)CC3)c2)c1 | -9 | 42* | -3 | -3 | 9 | 23 | x
CCOc1ccc(N(CC(=O)Nc2ccccc2C(=O)N2CCOCC2)S(=O)(=O)c2ccc(F)cc2)cc1 | 70* | 3 | 3 | -4 | 0 | x | -5
Cc1cc(C)cc(N2C(=O)CC(Sc3nnnn3-c3ccccc3)C2=O)c1 (stereo not drawn) | 87* | -18 | x | -1 | 1 | x | 75*

Screening results (PubChem BioAssay)
